{"source": "ChEMBL document CHEMBL1125337", "about": "“Synthesis and antibacterial activity of a series of basic amides of teicoplanin and deglucoteicoplanin with polyamines” (J Med Chem, 1992)", "key": {"Enterococcus faecalis": {"tested_on": "Enterococcus faecalis", "test": "Minimum inhibitory concentration against Enterococcus faecalis ATCC 7080", "assay_type": "functional", "outline": "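Microbroth dilution MIC (µg/mL), final inoculum 10^4 cfu/mL, incubated 24 h at 37 °C in air.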"}, "Streptococcus pyogenes [1]": {"tested_on": "Streptococcus pyogenes", "test": "Minimum inhibitory concentration against Streptococcus pyogenes L 49", "assay_type": "functional", "outline": "(§1)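 MIC (µg/mL) by microbroth dilution in Todd-Hewitt broth, final inoculum 10^4 cfu/mL, incubated 24 h at 37 °C in air.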"}, "Proteus vulgaris": {"tested_on": "Proteus vulgaris", "test": "Minimum inhibitory concentration against Proteus vulgaris ATCC 881", "assay_type": "functional", "outline": "(§2)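 MIC (µg/mL) by microbroth dilution in Iso-Sensitest broth; final inoculum 10^4 cfu/mL; 24 h at 37 °C in air.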"}, "[2]": {"test": "Association constant to Ac2-L-Lys-D-Ala-D-Ala determined at pH 9; Value ranges from 5E4-7.5E4"}, "Escherichia coli": {"tested_on": "Escherichia coli", "test": "Minimum inhibitory concentration against Escherichia coli L 47", "assay_type": "functional", "outline": "as §2"}, "[3]": {"tested_on": "Staphylococcus haemolyticus", "test": "Minimum inhibitory concentration against Staphylococcus haemolyticus L 602", "assay_type": "functional", "outline": "as §2"}, "[4]": {"tested_on": "Staphylococcus epidermidis", "test": "Minimum inhibitory concentration against Staphylococcus epidermidis ATCC 12228", "assay_type": "functional", "outline": "as §2"}, "Staphylococcus aureus": {"tested_on": "Staphylococcus aureus", "test": "Minimum inhibitory concentration against Staphylococcus aureus L 165", "assay_type": "functional", "outline": "as §2"}, "Streptococcus pneumoniae": {"tested_on": "Streptococcus pneumoniae", "test": "Minimum inhibitory concentration against Streptococcus pneumoniae L 44", "assay_type": "functional", "outline": "as §1"}, "Pseudomonas aeruginosa": {"tested_on": "Pseudomonas aeruginosa", "test": "Minimum inhibitory concentration against Pseudomonas aeruginosa ATCC 10145", "assay_type": "functional", "outline": "as §2"}, "Streptococcus pyogenes [5]": {"tested_on": "Streptococcus pyogenes", "test": "Efficacy of compound administered subcutaneously against Streptococcus pyogenes L 49 Septicemia in mouse", "assay_type": "functional", "settings": "sc", "outline": "(§3)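 Mice were infected intraperitoneally with about 10^5 Strep. pyogenes L 49 cells, about 100 times the 50% lethal dose. Groups of 5–8 mice were treated once right after challenge, by the route stated in the line. ED50 (mg/kg) was derived from percentage survival at each dose on day 7 (Spearman-Kärber).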"}, "Streptococcus pyogenes [6]": {"tested_on": "Streptococcus pyogenes", "test": "Minimum inhibitory concentration of compound was determined against Streptococcus pyogenes L 49 in mouse", "assay_type": "functional"}, "Streptococcus pyogenes [7]": {"tested_on": "Streptococcus pyogenes", "test": "Efficacy of compound administered perorally against Streptococcus pyogenes L 49 Septicemia in mouse", "assay_type": "functional", "settings": "po", "outline": "as §3"}, "[8]": {"test": "Association constant to Ac2-L-Lys-D-Ala-D-Ala determined at pH 9; Value ranges from (9.5E4-3.5E5)"}}, "data": [{"smiles": "NCCNCCNC(=O)[C@H]1NC(=O)[C@H]2NC(=O)[C@H](NC(=O)[C@@H]3NC(=O)[C@H]4NC(=O)[C@@H](Cc5ccc(c(Cl)c5)Oc5cc3cc(c5O)Oc3ccc(cc3Cl)[C@H]2O)NC(=O)[C@H](N)c2ccc(O)c(c2)Oc2cc(O)cc4c2)c2ccc(O)c(c2)-c2c(O)cc(O)cc21", "values": [{"measurement": "MIC", "setting": "Enterococcus faecalis", "result": 0.125, "unit": "µg/mL"}, {"measurement": "MIC", "setting": "Streptococcus pyogenes [1]", "result": 0.125, "unit": "µg/mL"}, {"measurement": "MIC", "setting": "Proteus vulgaris", "result": 64, "unit": "µg/mL"}, {"measurement": "Ka", "setting": "[2]", "result": 75000, "unit": "M⁻¹"}, {"measurement": "MIC", "setting": "Escherichia coli", "result": 8, "unit": "µg/mL"}, {"measurement": "MIC", "setting": "[3]", "result": 0.125, "unit": "µg/mL"}, {"measurement": "MIC", "setting": "[4]", "result": 0.063, "unit": "µg/mL"}, {"measurement": "MIC", "setting": "Staphylococcus aureus", "result": 0.063, "unit": "µg/mL"}, {"measurement": "MIC", "setting": "Streptococcus pneumoniae", "result": 0.125, "unit": "µg/mL"}, {"measurement": "MIC", "setting": "Pseudomonas aeruginosa", "result": 64, "unit": "µg/mL"}]}, {"smiles": "NCCN(CCN)CCNC(=O)[C@H]1NC(=O)[C@H]2NC(=O)[C@H](NC(=O)[C@@H]3NC(=O)[C@H]4NC(=O)[C@@H](Cc5ccc(c(Cl)c5)Oc5cc3cc(c5O)Oc3ccc(cc3Cl)[C@H]2O)NC(=O)[C@H](N)c2ccc(O)c(c2)Oc2cc(O)cc4c2)c2ccc(O)c(c2)-c2c(O)cc(O)cc21", "values": [{"measurement": "MIC", "setting": "Enterococcus faecalis", "result": 0.125, "unit": "µg/mL"}, {"measurement": "MIC", "setting": "Streptococcus pyogenes [1]", "result": 0.063, "unit": "µg/mL"}, {"measurement": "MIC", "setting": "Proteus vulgaris", "result": 32, "unit": "µg/mL"}, {"measurement": "Ka", "setting": "[2]", "result": 75000, "unit": "M⁻¹"}, {"measurement": "MIC", "setting": "Escherichia coli", "result": 1, "unit": "µg/mL"}, {"measurement": "ED50", "setting": "Streptococcus pyogenes [5]", "result": 1.25, "unit": "mg/kg"}, {"measurement": "MIC", "setting": "[3]", "result": 0.063, "unit": "µg/mL"}, {"measurement": "MIC", "setting": "Streptococcus pyogenes [6]", "result": 0.06, "unit": "µg/mL"}, {"measurement": "MIC", "setting": "[4]", "result": 0.016, "unit": "µg/mL"}, {"measurement": "MIC", "setting": "Staphylococcus aureus", "result": 0.063, "unit": "µg/mL"}, {"measurement": "MIC", "setting": "Streptococcus pneumoniae", "result": 0.125, "unit": "µg/mL"}, {"measurement": "MIC", "setting": "Pseudomonas aeruginosa", "result": 8, "unit": "µg/mL"}]}, {"smiles": "CC(=O)N[C@@H]1[C@H](O[C@@H]2c3ccc(c(Cl)c3)Oc3cc4cc(c3O[C@@H]3O[C@@H](CO)[C@@H](O)[C@H](O)[C@@H]3NC(=O)CCCCCCC(C)C)Oc3ccc(cc3Cl)C[C@H]3NC(=O)[C@H](N)c5ccc(O)c(c5)Oc5cc(O)cc(c5)[C@H](NC3=O)C(=O)N[C@H]4C(=O)N[C@H]3C(=O)N[C@@H]2C(=O)N[C@H](C(=O)NCCCN2CCCCNCCCC2)c2cc(O)cc(O[C@H]4O[C@H](CO)[C@@H](O)[C@@H](O)[C@@H]4O)c2-c2cc3ccc2O)O[C@@H](CO)[C@@H](O)[C@@H]1O", "values": [{"measurement": "MIC", "setting": "Enterococcus faecalis", "result": 0.125, "unit": "µg/mL"}, {"measurement": "MIC", "setting": "Streptococcus pyogenes [1]", "result": 0.063, "unit": "µg/mL"}, {"measurement": "ED50", "setting": "Streptococcus pyogenes [5]", "result": 0.08, "unit": "mg/kg"}, {"measurement": "MIC", "setting": "[3]", "result": 0.125, "unit": "µg/mL"}, {"measurement": "ED50", "setting": "Streptococcus pyogenes [7]", "result": 90, "unit": "mg/kg"}, {"measurement": "Ka", "setting": "[8]", "result": 350000, "unit": "M⁻¹"}, {"measurement": "MIC", "setting": "[4]", "result": 0.063, "unit": "µg/mL"}, {"measurement": "MIC", "setting": "Staphylococcus aureus", "result": 0.125, "unit": "µg/mL"}, {"measurement": "MIC", "setting": "Streptococcus pneumoniae", "result": 0.125, "unit": "µg/mL"}]}, {"smiles": "CC(=O)N[C@@H]1[C@H](O[C@@H]2c3ccc(c(Cl)c3)Oc3cc4cc(c3O[C@@H]3O[C@@H](CO)[C@@H](O)[C@H](O)[C@@H]3NC(=O)CCCCCCC(C)C)Oc3ccc(cc3Cl)C[C@H]3NC(=O)[C@H](N)c5ccc(O)c(c5)Oc5cc(O)cc(c5)[C@H](NC3=O)C(=O)N[C@H]4C(=O)N[C@H]3C(=O)N[C@@H]2C(=O)N[C@H](C(=O)NCCNCCNCCNCCNCCN)c2cc(O)cc(O[C@H]4O[C@H](CO)[C@@H](O)[C@@H](O)[C@@H]4O)c2-c2cc3ccc2O)O[C@@H](CO)[C@@H](O)[C@@H]1O", "values": [{"measurement": "MIC", "setting": "Enterococcus faecalis", "result": 0.125, "unit": "µg/mL"}, {"measurement": "MIC", "setting": "Streptococcus pyogenes [1]", "result": 0.063, "unit": "µg/mL"}, {"measurement": "ED50", "setting": "Streptococcus pyogenes [5]", "result": 0.08, "unit": "mg/kg"}, {"measurement": "MIC", "setting": "[3]", "result": 0.125, "unit": "µg/mL"}, {"measurement": "ED50", "setting": "Streptococcus pyogenes [7]", "result": 112, "unit": "mg/kg"}, {"measurement": "Ka", "setting": "[8]", "result": 350000, "unit": "M⁻¹"}, {"measurement": "MIC", "setting": "[4]", "result": 0.063, "unit": "µg/mL"}, {"measurement": "MIC", "setting": "Staphylococcus aureus", "result": 0.25, "unit": "µg/mL"}, {"measurement": "MIC", "setting": "Streptococcus pneumoniae", "result": 0.125, "unit": "µg/mL"}]}, {"smiles": "NCCCNCCCCNCCCNC(=O)[C@H]1NC(=O)[C@H]2NC(=O)[C@H](NC(=O)[C@@H]3NC(=O)[C@H]4NC(=O)[C@@H](Cc5ccc(c(Cl)c5)Oc5cc3cc(c5O)Oc3ccc(cc3Cl)[C@H]2O)NC(=O)[C@H](N)c2ccc(O)c(c2)Oc2cc(O)cc4c2)c2ccc(O)c(c2)-c2c(O)cc(O)cc21", "values": [{"measurement": "MIC", "setting": "Enterococcus faecalis", "result": 0.125, "unit": "µg/mL"}, {"measurement": "MIC", "setting": "Streptococcus pyogenes [1]", "result": 0.063, "unit": "µg/mL"}, {"measurement": "MIC", "setting": "Proteus vulgaris", "result": 64, "unit": "µg/mL"}, {"measurement": "Ka", "setting": "[2]", "result": 75000, "unit": "M⁻¹"}, {"measurement": "MIC", "setting": "Escherichia coli", "result": 2, "unit": "µg/mL"}, {"measurement": "ED50", "setting": "Streptococcus pyogenes [5]", "result": 0.41, "unit": "mg/kg"}, {"measurement": "MIC", "setting": "[3]", "result": 0.125, "unit": "µg/mL"}, {"measurement": "MIC", "setting": "Streptococcus pyogenes [6]", "result": 0.06, "unit": "µg/mL"}, {"measurement": "MIC", "setting": "[4]", "result": 0.063, "unit": "µg/mL"}, {"measurement": "MIC", "setting": "Staphylococcus aureus", "result": 0.063, "unit": "µg/mL"}, {"measurement": "MIC", "setting": "Streptococcus pneumoniae", "result": 0.125, "unit": "µg/mL"}, {"measurement": "MIC", "setting": "Pseudomonas aeruginosa", "result": 8, "unit": "µg/mL"}]}, {"smiles": "CC(=O)N[C@@H]1[C@H](O[C@@H]2c3ccc(c(Cl)c3)Oc3cc4cc(c3O[C@@H]3O[C@@H](CO)[C@@H](O)[C@H](O)[C@@H]3NC(=O)CCCCCCC(C)C)Oc3ccc(cc3Cl)C[C@H]3NC(=O)[C@H](N)c5ccc(O)c(c5)Oc5cc(O)cc(c5)[C@H](NC3=O)C(=O)N[C@H]4C(=O)N[C@H]3C(=O)N[C@@H]2C(=O)N[C@H](C(=O)NCCCNCCCNCCCN)c2cc(O)cc(O[C@H]4O[C@H](CO)[C@@H](O)[C@@H](O)[C@@H]4O)c2-c2cc3ccc2O)O[C@@H](CO)[C@@H](O)[C@@H]1O", "values": [{"measurement": "MIC", "setting": "Enterococcus faecalis", "result": 0.125, "unit": "µg/mL"}, {"measurement": "MIC", "setting": "Streptococcus pyogenes [1]", "result": 0.063, "unit": "µg/mL"}, {"measurement": "ED50", "setting": "Streptococcus pyogenes [5]", "result": 0.06, "unit": "mg/kg"}, {"measurement": "MIC", "setting": "[3]", "result": 0.125, "unit": "µg/mL"}, {"measurement": "ED50", "setting": "Streptococcus pyogenes [7]", "result": 80, "unit": "mg/kg"}, {"measurement": "Ka", "setting": "[8]", "result": 350000, "unit": "M⁻¹"}, {"measurement": "MIC", "setting": "[4]", "result": 0.063, "unit": "µg/mL"}, {"measurement": "MIC", "setting": "Staphylococcus aureus", "result": 0.125, "unit": "µg/mL"}, {"measurement": "MIC", "setting": "Streptococcus pneumoniae", "result": 0.125, "unit": "µg/mL"}]}]}
